Active and inactive are the calls of the source. The calls are words filed in the database; no cut-off is given here.
How the values were obtained:
[1] = biological target: CAR3 (NR1I3) (Homo sapiens, UniProt Q14994, WILDTYPEORMUTANTINASSAY1587668); assay: (§1) Agonist activity at human CAR3 expressed in African green monkey COS-1 cells cotransfected with RXRalpha after 24 hrs by CYP2B6-luciferase reporter gene assay; assay type: cell-based; settings: human, COS-1 cells expressing human CAR3 and RXRalpha; read-out: Imax
How it was run: (§2)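 COS-1 cells co-transfected with CYP2B6-luc, low-constitutive-activity CAR3 variant, RXRα (100 ng/well) and pRL-TK; after 24 h stabilization, compound or DMSO (0.1%, v/v) for 24 h. Firefly luciferase normalized to Renilla; fold change relative to vehicle (set to 1), means of three independent experiments.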

[2] = biological target: Nuclear receptor subfamily 1 group I member 3 (Homo sapiens, UniProt Q14994); assay: as §1; assay type: cell-based; settings: for EC50: cos-1; for Activity: human, cos-1, 24 h; how it was run: as §2
[3] = biological target: T1, Nuclear receptor subfamily 1 group I member 3 (Homo sapiens, UniProt Q14994); assay: Agonist activity at CAR LBD (108 to 348 residues) expressed in human HepG2 cells assessed as receptor binding to PGC1alpha by lanthascreenTR-FRET coactivator assay
T1 sequence (Q14994 whole entry): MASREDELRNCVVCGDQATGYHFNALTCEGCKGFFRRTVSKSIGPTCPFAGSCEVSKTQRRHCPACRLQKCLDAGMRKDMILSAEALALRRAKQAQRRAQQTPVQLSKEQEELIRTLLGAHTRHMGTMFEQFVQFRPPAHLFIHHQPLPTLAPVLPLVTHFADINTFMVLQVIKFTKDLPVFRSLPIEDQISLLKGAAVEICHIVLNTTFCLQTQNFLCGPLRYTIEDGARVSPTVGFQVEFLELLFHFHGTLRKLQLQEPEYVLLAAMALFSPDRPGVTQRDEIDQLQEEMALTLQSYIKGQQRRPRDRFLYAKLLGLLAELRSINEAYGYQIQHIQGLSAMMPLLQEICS

[4] = biological target: T2, Nuclear receptor subfamily 1 group I member 2 (Homo sapiens, UniProt O75469); assay: (§3) Agonist activity at PXR expressed in human HepG2 cells after 24 hrs by p3A4-luciferase reporter gene assay
T2 sequence (O75469 whole entry): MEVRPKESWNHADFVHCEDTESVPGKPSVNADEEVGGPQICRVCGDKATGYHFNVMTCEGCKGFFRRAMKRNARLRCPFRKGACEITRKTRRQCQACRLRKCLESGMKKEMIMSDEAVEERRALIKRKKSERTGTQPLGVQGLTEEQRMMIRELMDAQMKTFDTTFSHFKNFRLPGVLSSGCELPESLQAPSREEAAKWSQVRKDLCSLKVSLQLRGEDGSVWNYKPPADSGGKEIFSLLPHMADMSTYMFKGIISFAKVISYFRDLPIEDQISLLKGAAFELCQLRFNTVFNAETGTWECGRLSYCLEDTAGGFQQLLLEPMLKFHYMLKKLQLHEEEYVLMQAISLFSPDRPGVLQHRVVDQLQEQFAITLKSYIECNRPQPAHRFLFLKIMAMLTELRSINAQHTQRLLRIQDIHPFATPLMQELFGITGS

[5] = biological target: T3, PXR (NR1I2) (Homo sapiens, UniProt O75469); assay: as §3; settings: human, HepG2 cells expressing PXR
T3 sequence (O75469 whole entry): T2 sequence (O75469 whole entry)

[6] = biological target: T4, Vitamin D3 receptor (Homo sapiens) (UniProt P11473); assay: Agonist activity at VDR in human primary hepatocytes assessed as upregulation of CYP3A4 mRNA expression at 10 uM after 24 hrs by qRT-PCR method; assay type: cell-based; settings: Hepatocyte
T4 sequence (whole entry): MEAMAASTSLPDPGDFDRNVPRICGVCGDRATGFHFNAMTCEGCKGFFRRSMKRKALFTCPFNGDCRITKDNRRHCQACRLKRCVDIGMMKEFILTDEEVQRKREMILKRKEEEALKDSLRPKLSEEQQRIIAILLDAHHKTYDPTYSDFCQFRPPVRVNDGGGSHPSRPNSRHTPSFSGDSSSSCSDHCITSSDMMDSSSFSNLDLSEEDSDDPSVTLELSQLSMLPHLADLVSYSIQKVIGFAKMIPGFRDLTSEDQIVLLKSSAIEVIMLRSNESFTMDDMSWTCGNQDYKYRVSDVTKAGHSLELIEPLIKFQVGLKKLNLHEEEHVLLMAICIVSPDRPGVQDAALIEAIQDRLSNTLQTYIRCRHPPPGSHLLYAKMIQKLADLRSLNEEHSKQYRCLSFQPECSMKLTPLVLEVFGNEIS

[7] = biological target: T5, Cytochrome P450 2B6 (Homo sapiens, UniProt P20813); assay: Inhibition of recombinant human CYP2B6 by P450-Glo luminescence assay; assay type: ADME
T5 sequence (P20813 whole entry): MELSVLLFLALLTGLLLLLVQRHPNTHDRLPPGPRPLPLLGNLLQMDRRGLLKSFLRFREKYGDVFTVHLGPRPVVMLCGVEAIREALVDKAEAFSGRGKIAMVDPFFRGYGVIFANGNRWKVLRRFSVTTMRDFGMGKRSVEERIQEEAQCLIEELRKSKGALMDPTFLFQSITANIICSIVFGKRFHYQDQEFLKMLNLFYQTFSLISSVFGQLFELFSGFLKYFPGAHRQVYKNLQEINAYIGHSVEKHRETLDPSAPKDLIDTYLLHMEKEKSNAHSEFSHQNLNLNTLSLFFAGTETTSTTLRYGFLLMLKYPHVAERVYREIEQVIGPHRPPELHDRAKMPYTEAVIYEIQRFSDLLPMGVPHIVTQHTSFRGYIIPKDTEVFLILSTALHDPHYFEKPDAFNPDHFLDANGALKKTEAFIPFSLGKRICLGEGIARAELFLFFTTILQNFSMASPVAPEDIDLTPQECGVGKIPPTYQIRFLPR

[8] = biological target: T6, Cytochrome P450 1A2 (Homo sapiens, UniProt P05177); assay: Inhibition of recombinant human CYP1A2 by P450-Glo luminescence assay; assay type: ADME
T6 sequence (P05177 whole entry): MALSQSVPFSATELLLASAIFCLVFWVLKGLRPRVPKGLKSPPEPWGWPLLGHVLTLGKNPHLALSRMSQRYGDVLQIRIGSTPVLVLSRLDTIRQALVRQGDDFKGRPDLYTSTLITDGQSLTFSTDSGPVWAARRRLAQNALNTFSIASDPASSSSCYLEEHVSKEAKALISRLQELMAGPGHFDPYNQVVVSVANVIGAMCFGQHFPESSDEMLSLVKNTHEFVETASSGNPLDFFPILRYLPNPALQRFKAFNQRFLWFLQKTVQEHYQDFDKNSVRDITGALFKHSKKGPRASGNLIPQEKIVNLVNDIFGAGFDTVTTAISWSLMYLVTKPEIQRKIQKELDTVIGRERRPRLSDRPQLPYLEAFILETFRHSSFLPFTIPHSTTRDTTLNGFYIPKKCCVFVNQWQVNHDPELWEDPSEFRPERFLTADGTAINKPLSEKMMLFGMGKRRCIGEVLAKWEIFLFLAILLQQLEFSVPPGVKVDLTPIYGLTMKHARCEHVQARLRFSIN

[9] = biological target: Cytochrome P450 2C9 (Homo sapiens, UniProt P11712); assay: Inhibition of recombinant human CYP2C9 by P450-Glo luminescence assay; assay type: ADME
[10] = biological target: T1, Nuclear receptor subfamily 1 group I member 3; assay: Agonist activity at human CAR expressed in human HepG2 cells assessed as induction of CYP2B6 mRNA expression at 1 to 5 uM after 24 hrs by qRT-PCR method; assay type: cell-based; settings: hepg2, 24 h

Sequence of Cytochrome P450 2C9 (P11712 whole entry): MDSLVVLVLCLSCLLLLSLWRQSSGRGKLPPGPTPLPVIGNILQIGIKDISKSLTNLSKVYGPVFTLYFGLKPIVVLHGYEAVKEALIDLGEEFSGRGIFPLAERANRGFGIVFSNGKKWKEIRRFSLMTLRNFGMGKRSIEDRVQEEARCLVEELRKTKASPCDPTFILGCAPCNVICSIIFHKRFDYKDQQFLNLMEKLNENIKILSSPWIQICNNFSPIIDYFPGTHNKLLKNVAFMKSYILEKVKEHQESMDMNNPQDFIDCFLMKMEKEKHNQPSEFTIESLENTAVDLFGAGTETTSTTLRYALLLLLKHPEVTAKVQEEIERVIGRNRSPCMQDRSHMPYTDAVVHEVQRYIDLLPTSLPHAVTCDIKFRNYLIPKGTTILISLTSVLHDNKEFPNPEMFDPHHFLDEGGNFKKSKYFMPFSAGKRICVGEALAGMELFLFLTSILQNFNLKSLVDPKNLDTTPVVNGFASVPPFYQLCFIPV

SMILES: COc1cccc(-c2nc(OC)c3ccccc3n2)c1
- Emax at 24 h [1]: 462%
- EC50 [2]: 4.91 µM
- Activity [2]: Dose-dependent effect
- EC50 [3]: 2.07 µM
- EC50 [4]: > 3 µM
- Emax at 24 h [5]: > 250%
- Activity [6]: Active
- IC50 [7]: 36.2 µM
- IC50 [8]: 0.18 µM
- IC50 [9]: 5.03 µM

SMILES: COc1cccc(-c2nc3ccccc3c(=S)[nH]2)c1
- Activity [10]: Active
- Emax at 24 h [1]: 333%
- EC50 [2]: 6.12 µM
- Activity [2]: Dose-dependent effect
- EC50 [3]: 0.69 µM
- EC50 [4]: 0.86 µM
- Emax at 24 h [5]: 165%
- Activity [6]: Active
- IC50 [7]: 35.7 µM
- IC50 [8]: 0.75 µM
- IC50 [9]: 11 µM

SMILES: COc1cccc(-c2nc(SC)c3ccccc3n2)c1
- Emax at 24 h [1]: 158%
- EC50 [2]: 4.04 µM
- Activity [2]: Dose-dependent effect
- EC50 [3]: 5.12 µM
- EC50 [4]: > 3.5 µM
- Emax at 24 h [5]: > 250%
- Activity [6]: Active
- IC50 [7]: 31.8 µM
- IC50 [8]: 0.42 µM
- IC50 [9]: 4.19 µM

— ChEMBL document CHEMBL3822384, “2-(3-Methoxyphenyl)quinazoline Derivatives: A New Class of Direct Constitutive Androstane Receptor (CAR) Agonists” (J Med Chem, 2016)
